Bioassay records from PubChem BioAssay.
An excerpt weighted towards active compounds, which were near 1.5% of everything screened.
APJ antag = blocks the human apelin receptor APJ; CHO-K1 APJ beta-arrestin complementation, luminescence; P35414; inhibition, % at 20 µM; 330,000 compounds, 0.32% hits;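 active means inhibition above about 40% at 20 µM, limit read from the data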;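 further: cells challenged with 10 nM apelin-13 agonist together with compound; plate controls were apelin-13 plus DMSO wells for no effect and DMSO wells lacking apelin-13 for full effect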
Target sequence (P35414 whole entry, looked up): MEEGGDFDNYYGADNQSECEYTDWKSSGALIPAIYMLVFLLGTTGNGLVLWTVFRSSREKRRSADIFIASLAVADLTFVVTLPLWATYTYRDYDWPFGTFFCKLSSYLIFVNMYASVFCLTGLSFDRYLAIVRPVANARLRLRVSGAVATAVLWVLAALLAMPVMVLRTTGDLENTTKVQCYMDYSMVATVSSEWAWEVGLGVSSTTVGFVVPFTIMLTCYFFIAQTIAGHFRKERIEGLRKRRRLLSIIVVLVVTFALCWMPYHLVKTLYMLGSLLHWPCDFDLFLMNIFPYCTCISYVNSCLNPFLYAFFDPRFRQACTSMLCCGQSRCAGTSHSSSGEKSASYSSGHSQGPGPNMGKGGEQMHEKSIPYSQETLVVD
EBI2 block = EBI2 (human) antagonism; AID 651636; 360,000 compounds, 0.81% hits; inhibition, % at 5 µM; EBI2 beta-arrestin recruitment, luminescence, 7a,25-OHC stimulated; in the data active means inhibition above about 38%;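 further: enzyme fragment complementation signal reports receptor beta-arrestin coupling in cells; 0% = agonist plus DMSO wells and 100% = wells without agonist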
APJ ag = APJ receptor agonism; activation, % at 20 µM; P35414; 330,000 compounds, 0.11% hits; CHO-K1 APJ PathHunter beta-arrestin, luminescence; 0% DMSO wells, 100% apelin;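 active means activation more than six SD over the plate average, tested at 20 µM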;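 further: 0% = DMSO alone and 100% = apelin-13 at 10 nM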
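Test system: CHO-K1 APJ beta-arrestin complementation cell line. Amount: cell density 1000 per well. Controls: DMSO negative, 10 nM Apelin-13 positive. Signal: luminescent beta-gal fragment complementation, chemiluminescent substrate. Read-out basis: agonist-driven arrestin binding to APJ. Timing: compound stimulation 90 min at 25 °C, detection 60 min.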
CXCR6 inh = blocks human CXCR6 beta-arrestin recruitment; 360,000 compounds, 0.36% hits; CHO-K1 PathHunter CXCR6 beta-arrestin, luminescence; inhibition, % at 20 µM; AID 602244; O00574; in the data active means inhibition above about 34%, passing the limit was not always enough;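 further: antagonist mode with CXCL16 agonist at 10 nM final; 0% = 10 nM CXCL16 with DMSO and 100% = unstimulated wells without agonist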
CCR6 antag = antagonists of human CCR6 receptor; CHO-K1 CCR6 PathHunter beta-arrestin, luminescence, CCL20-stimulated; P51684; 340,000 compounds, 0.49% hits; inhibition, % at 20 µM;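 active means compounds whose inhibition of the agonist-driven luminescence signal at 20 µM reaches about 50%, limit read from the data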;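 further: cells stimulated with CCL20 at 14 nM final; plate controls were DMSO with CCL20 for no effect and DMSO without agonist for full effect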
An asterisk follows results filed as active; . = not tested or not shown; ! = not active in a repeat.

SMILES	APJ antag	EBI2 block	APJ ag	CXCR6 inh	CCR6 antag
Cc1ccccc1CN1CCN(S(=O)(=O)c2ccc(Cl)s2)CC1	-6	-3	5	-3	36
COc1ccc(C(CC(=O)O)NC(=O)C(c2ccccc2)c2ccccc2)cc1 (stereo not drawn)	-4	6	-3	11	-3
CC(NO)C(C)(C)NO (stereo not drawn)	30	4	-7	38	58*
COC(=O)C1=NN(C(=O)c2cccc(Br)c2)C(O)(c2ccc(Cl)cc2)C1 (stereo not drawn)	5	-19	0	45*	.
O=C1OCCN1c1ccccc1	.	-3	.	1	4
COc1ccc(C(=O)N2CCN(c3ccc(C)cc3)CC2)cc1OC	-9	17	0	2	-9
Cc1cc(C)c(Nc2cc(S(=O)(=O)O)c(N)c3c2C(=O)c2ccccc2C3=O)c(C)c1	.	17	.	39*	54*
O=C(CSc1nc2cc(Cl)ccc2o1)Nc1ccc(N2CCOCC2)cc1	-5	-4	-3	4	7
NNC(=O)c1cc(-c2cccs2)nc2ccccc12	-5	-9	1	-28	-17
CC(C)(C)C(=O)NC(=S)NNC(=O)c1sc2ccccc2c1Cl	40	-12	1	62*	73*
CCO[C@@H]1OC(C(=O)N2CCN(Cc3ccc4c(c3)OCO4)CC2)=C[C@H](c2ccc(Br)cc2)[C@H]1CCCO	-3	29	-12	36	51*
COc1ccc(C(=O)Nc2nc(-c3ccc([N+](=O)[O-])cc3)c(-c3ccc(OC)cc3)s2)cc1	-30	19	-1	30	61*
O=C1/C(=C/c2ccccc2)CN(C(=O)CCN2CCOCC2)C/C1=C\c1ccccc1	.	18	.	31	53*
O=[N+]([O-])c1cnc(Sc2ccncn2)c([N+](=O)[O-])c1	.	-12	.	100*	.
CC(C)C[C@@H](CN1CCCC1CN1C(=S)NC[C@@H]1Cc1ccccc1)N1C[C@H](Cc2ccc(O)cc2)N(CC2CCCCC2)C1=S (stereo partly drawn)	.	16	.	0	.
CC(C)CNc1ncnc2c1ncn2[C@H]1CN(Cc2ccc(-c3ccccc3)cc2)C[C@@H](CO)O1	.	-5	.	-5	.
S=C(NCCN1CCOCC1)Nc1ccc(Cl)cc1	16	1	-2	-4	2
Cc1cccc(N2CCN(C(=O)c3cc4cc(F)ccc4[nH]3)CC2)c1C	-5	92*	-2	14	-1
COc1ccc(N2CCN(C(=O)c3ccc(CNS(=O)(=O)c4ccc(C)cc4)cc3)CC2)cc1	-6	3	-5	3	9
Cc1ccc(C(=O)OCC(=O)c2ccc(S(=O)(=O)N3CCCCC3)cc2)o1	36	20	-19	32	53*
COC(=O)c1sc(N)c(C(=O)OC)c1CSc1nc2sc3c(c2c(=O)n1C)CCC3	7	38	-11	52*	50
COc1cc(/C=N/Nc2nc3c(c(=O)n(C)c(=O)n3C)n2Cc2ccccc2)ccc1OC(=O)c1ccco1	-45	-26	3	-6	1
CCOc1ccc(-c2ccc(C3=CC(=O)C[C@H](c4ccc(F)cc4)C3)cc2)cc1	.	-2	.	-5	.
C/C(Cl)=C\Cn1c(O)c(N=NC(N)=S)c2cc(Br)ccc21	34	10	-9	34	55*
Cc1[nH]c2ccccc2c1C(c1ccncc1)N1CCCCC1 (stereo not drawn)	-21	-1	-1	1	1
SMILES	APJ antag	EBI2 block	APJ ag	CXCR6 inh	CCR6 antag
COC(=O)C1=C(C(=O)OC)SC(=C2C(=S)C(C)(C)N(C(=O)CC(C)C)c3ccccc32)S1	37	56*	-1	31	49
CCCOc1ccc(C(=O)N/N=C/c2c[nH]c3ccc(Br)cc23)cc1	-11	1	-4	-10	-18
CCOC(=S)SCC(=O)Nc1nc(-c2ccccc2)cs1	7	-10	0	8	8
CCOC(=O)c1ccc(S(=O)(=O)N2CCN(CC(O)COc3ccc(C#N)cc3)CC2)cc1 (stereo not drawn)	-3	50*	0	-6	15
CC(C)(C)c1ccc(C(=O)NCCc2ccccc2)cc1	-4	3	2	-6	17
Cc1ccc2nc3cc([N+](=O)[O-])cc([N+](=O)[O-])c3cc2c1	.	53*	.	23	50
O=C(Nc1nonc1NC(=O)c1cccs1)c1cccs1	10	-10	-3	0	17
C=C(CC[C@@H](O)C(C)(C)O)[C@H]1CC[C@]2(C)[C@@H]1CCC1[C@@]3(C)CC[C@H](O)C(C)(C)C3CC[C@]12C (stereo partly drawn)	-8	-5	-2	-6	69*
COc1ccc(CN(C(=O)c2cccs2)c2ccccc2)cc1	7	-7	-2	6	-3
Cn1nc(-c2ccccc2)c(-c2nc(-c3ccccc3Cl)no2)c1Cl	0	6	-3	-10	13
C#Cc1ccc([C@H]2C=C(C(=O)N3CCN(Cc4ccccc4)CC3)O[C@@H](OCC)[C@@H]2CCCO)cc1	0	56*	-4	10	13
O=[N+]([O-])c1cccc(-c2nc(-c3ccccc3)c(-c3cccs3)[nH]2)c1	-1	6	-3	7	-4
O=C1[C@@H]2Cc3c([nH]c4ccccc34)C(c3cccc([N+](=O)[O-])c3)N2C(=O)CN1CCCO (stereo partly drawn)	36	10	-7	33	51*
CC(=O)Nc1ccc(NS(=O)(=O)c2cccc3ccccc23)cc1	-26	10	0	3	-4
CC(Sc1nc(N)c(NC(=O)c2ccc(Br)o2)c(=O)[nH]1)C(=O)O (stereo not drawn)	0	2	-3	-12	-18
CN(C)CCC(=O)N1C/C(=C/c2ccccc2)C(=O)/C(=C\c2ccccc2)C1	.	39	.	66*	78*
COC(=O)c1ccccc1NCC(=O)c1ccc(OC)cc1	-7	1	-10	14	37
N#Cc1ccc(OCC(=O)N2CCN(c3ccc(C(F)(F)F)cn3)CC2)cc1	-5	59*	1	-14	-7
CN(C)CCCN(C(=O)CCc1ccccc1)c1nc2ccc(Br)cc2s1	11	-16	5	-5	53*
O=[N+]([O-])c1ccc(C=NNc2ccccc2)cc1	.	9	.	18	50*
Cc1cc(C(=O)N/N=C/c2cc(N=Nc3ccccc3)ccc2O)n[nH]1	.	9	.	16	61*
Cc1[nH]n(C(N)=S)c(=O)c1N=Nc1cccc(C(F)(F)F)c1	18	9	-7	10	21
CC1=C(C(=O)OCc2ccc3c(c2)OCO3)C(c2ccc(Cl)cc2)NC(=O)N1 (stereo not drawn)	-2	9	3	5	0
O=C1NC(=S)S/C1=C/c1ccc(N2CCOCC2)o1	-1	0	-1	20	62*
O=C(Nc1cccc(Cl)c1)c1cc(N=Nc2ccc([N+](=O)[O-])cc2Cl)ccc1O	56*	13	-11	64*	100*
O=C(/C=C/c1ccc(O)c(O)c1)c1ccc(S(=O)(=O)N2CCCCCC2)cc1	42*	10	-6	29	63*
CC(C)COCc1ccc(O)c2ncccc12	2	44*	-3	17	33
CC1(c2nnc(-c3ccc(F)cc3)o2)CC(c2ccc(Cl)cc2)=NO1 (stereo not drawn)	-5	5	-3	3	13
CN(c1ccccc1)S(=O)(=O)c1cccc(C(=O)NCCc2c[nH]c3ccccc23)c1	9	48*	0	-9	22
O=C1C=CC(=O)N1Cc1ccccc1	-28	3	2	90*	107*
